According to ChEMBL document CHEMBL2086304, “Synthesis and in vitro antimycobacterial and isocitrate lyase inhibition properties of novel 2-methoxy-2'-hydroxybenzanilides, their thioxo analogues and benzoxazoles” (Eur J Med Chem, 2012):
In brackets after ≈: the same amount, converted by molar mass.

Columns and labels:
[1] = tested on: Mycobacterium tuberculosis; experiment: Antimycobacterial activity against Mycobacterium tuberculosis 331/88 after 14 days by micromethod; type: functional; settings: 331/88, 336 h
Summary of the method: (§1)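 Inocula: M. tuberculosis My 331/88 at 10^-3 dilution, M. avium My 330/88 at 10^-5, M. kansasii My 235/80 and clinical isolate 6509/96 at 10^-4. Compounds added in DMSO at 1000 down to 0.5 (twofold series). Read at 14 and 21 days, plus 7 days for M. kansasii. MIC taken as lowest concentration inhibiting growth.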

[2] = tested on: Mycobacterium tuberculosis; experiment: Antimycobacterial activity against Mycobacterium tuberculosis 331/88 after 21 days by micromethod; type: functional; settings: 331/88, 504 h; summary of the method: as §1
Mycobacterium avium [3] = experiment: Antimycobacterial activity against isoniazid resistance Mycobacterium avium 330/88 after 14 days by micromethod; type: functional; settings: 330/88, 336 h; summary of the method: as §1
Mycobacterium avium [4] = experiment: Antimycobacterial activity against isoniazid resistance Mycobacterium avium 330/88 after 21 days by micromethod; type: functional; settings: 330/88, 504 h; summary of the method: as §1
Mycobacterium kansasii [5] = experiment: Antimycobacterial activity against Mycobacterium kansasii 6509/96 clinical isolate after 7 days by micromethod; type: functional; settings: 6509/96, 168 h; summary of the method: as §1
Mycobacterium kansasii [6] = experiment: Antimycobacterial activity against isoniazid resistance Mycobacterium kansasii 225/80 after 7 days by micromethod; type: functional; settings: 225/80, 168 h
Mycobacterium kansasii [7] = experiment: Antimycobacterial activity against isoniazid resistance Mycobacterium kansasii 225/80 after 14 days by micromethod; type: functional; settings: 225/80, 336 h
Mycobacterium kansasii [8] = experiment: Antimycobacterial activity against isoniazid resistance Mycobacterium kansasii 225/80 after 21 days by micromethod; type: functional; settings: 225/80, 504 h
Mycobacterium kansasii [9] = experiment: Antimycobacterial activity against Mycobacterium kansasii 6509/96 clinical isolate after 14 days by micromethod; type: functional; settings: 6509/96, 336 h; summary of the method: as §1
Mycobacterium kansasii [10] = experiment: Antimycobacterial activity against Mycobacterium kansasii 6509/96 clinical isolate after 21 days by micromethod; type: functional; settings: 6509/96, 504 h; summary of the method: as §1
[11] = target: T1, Isocitrate lyase (Mycobacterium tuberculosis) (UniProt P9WKK7); experiment: Inhibition of Mycobacterium tuberculosis H37Rv isocitrate lyase expressed in Escherichia coli HB101 at 10 umol/L
T1 sequence (whole entry): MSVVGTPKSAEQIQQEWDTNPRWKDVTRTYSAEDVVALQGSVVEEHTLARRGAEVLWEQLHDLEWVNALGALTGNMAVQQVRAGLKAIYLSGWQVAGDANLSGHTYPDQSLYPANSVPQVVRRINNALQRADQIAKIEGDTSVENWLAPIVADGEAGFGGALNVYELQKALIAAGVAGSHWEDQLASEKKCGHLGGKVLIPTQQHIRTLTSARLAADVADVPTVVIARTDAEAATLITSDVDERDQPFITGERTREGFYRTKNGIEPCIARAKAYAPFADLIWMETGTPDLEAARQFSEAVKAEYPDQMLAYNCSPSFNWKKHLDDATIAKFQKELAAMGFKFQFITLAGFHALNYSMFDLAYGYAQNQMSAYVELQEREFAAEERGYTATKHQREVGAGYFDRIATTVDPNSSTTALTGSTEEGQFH
Summary of the method: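 Isocitrate lyase assayed per Dixon–Kornberg in 96-well format. Buffer: 50 mmol/L KH2PO4, 4 mmol/L MgCl2, 4 mmol/L phenylhydrazine, 12 mmol/L cysteine, pH 7.0. Glyoxylate phenylhydrazone read at 324 nm. Compounds added in DMSO, with DMSO-alone inhibition subtracted.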

HepG2 = experiment: Cytotoxicity against human HepG2 cells after 24 hrs by CellTiter-96 cell viability assay; type: functional, cell-based; settings: HepG2, 24 h
Summary of the method: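 Hep G2 human hepatic cells (passage 12), 10,000 per well, grown 24 h at 37 °C, 5% CO2 in MEM with 1% glutamine, 10% FBS and 1% nonessential amino acids. Compounds in DMSO at eight increasing concentrations, quadruplicate, 24 h at 37 °C. Kit reagent added, 1.5 h at 37 °C, absorbance 490 nm. IC50 is the concentration reducing viability to 50% of control.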

[12] = Selectivity index, ratio of IC50 for human HepG2 cells to MIC for Mycobacterium tuberculosis 331/88 after 14 days; type: functional
Summary of the method: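 Cytotoxicity in Hep G2 cells (passage 12), 10,000 cells/well, in MEM with 10% FBS, 1% glutamine and 1% nonessential amino acids. Cells preincubated 24 h, 37 °C, 5% CO2. Compounds in DMSO at eight concentrations in quadruplicate, 24 h. MTS-type reagent added for 1.5 h, A490 read, IC50 taken at 50% viability. SI = this IC50 over the 14-day M. tuberculosis MIC.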

Structure (SMILES) | MIC [1] [µM] | MIC [2] [µM] | MIC (Mycobacterium avium [3]) [µM] | MIC (Mycobacterium avium [4]) [µM] | MIC (Mycobacterium kansasii [5]) [µM] | MIC (Mycobacterium kansasii [6]) [µM] | MIC (Mycobacterium kansasii [7]) [µM] | MIC (Mycobacterium kansasii [8]) [µM] | MIC (Mycobacterium kansasii [9]) [µM] | MIC (Mycobacterium kansasii [10]) [µM] | inhibition [11] [%] | IC50 (HepG2) [µM] | Selectivity Index [12]
COc1ccc(Cl)cc1C(=O)Nc1ccc(Cl)cc1O | 4 (≈ 1.25 µg/mL) | 4 (≈ 1.25 µg/mL) | 62.5 (≈ 19.5 µg/mL) | 250 (≈ 78 µg/mL) | 8 (≈ 2.5 µg/mL) | 16 (≈ 4.99 µg/mL) | 32 (≈ 9.99 µg/mL) | 62.5 (≈ 19.5 µg/mL) | 16 (≈ 4.99 µg/mL) | 16 (≈ 4.99 µg/mL) | 10 | 51.3 | 12.83
COc1cc(Cl)ccc1C(=O)Nc1cc(C(F)(F)F)ccc1O | 250 (≈ 86.4 µg/mL) | 250 (≈ 86.4 µg/mL) | 250 (≈ 86.4 µg/mL) | 250 (≈ 86.4 µg/mL) | 250 (≈ 86.4 µg/mL) | 250 (≈ 86.4 µg/mL) | 250 (≈ 86.4 µg/mL) | 250 (≈ 86.4 µg/mL) | 250 (≈ 86.4 µg/mL) | 250 (≈ 86.4 µg/mL) | 0 | 25.4 | 0.1
COc1cc(Cl)ccc1C(=S)Nc1cc(C(F)(F)F)ccc1O | 32 (≈ 11.6 µg/mL) | 62.5 (≈ 22.6 µg/mL) | 32 (≈ 11.6 µg/mL) | 62.5 (≈ 22.6 µg/mL) | 32 (≈ 11.6 µg/mL) | 32 (≈ 11.6 µg/mL) | 62.5 (≈ 22.6 µg/mL) | 125 (≈ 45.2 µg/mL) | 62.5 (≈ 22.6 µg/mL) | 125 (≈ 45.2 µg/mL) | 0 | 5.74 | 0.18
COc1cc(Cl)ccc1C(=O)Nc1cc(Cl)c(Cl)cc1O | 500 (≈ 173 µg/mL) | 500 (≈ 173 µg/mL) | > 1000 | > 1000 | 250 (≈ 86.6 µg/mL) | 500 (≈ 173 µg/mL) | 500 (≈ 173 µg/mL) | 500 (≈ 173 µg/mL) | 250 (≈ 86.6 µg/mL) | 250 (≈ 86.6 µg/mL) | 0 | 11.5 | 0.02
COc1cc(Cl)ccc1C(=S)Nc1cc(Cl)ccc1O | 62.5 (≈ 20.5 µg/mL) | 62.5 (≈ 20.5 µg/mL) | 32 (≈ 10.5 µg/mL) | 32 (≈ 10.5 µg/mL) | 32 (≈ 10.5 µg/mL) | 16 (≈ 5.25 µg/mL) | 62.5 (≈ 20.5 µg/mL) | 125 (≈ 41 µg/mL) | 62.5 (≈ 20.5 µg/mL) | 125 (≈ 41 µg/mL) | 9 | 8.49 | 0.14
COc1ccc(Cl)cc1C(=S)Nc1cc(Cl)c(Cl)cc1O | 16 (≈ 5.8 µg/mL) | 32 (≈ 11.6 µg/mL) | 62.5 (≈ 22.7 µg/mL) | 62.5 (≈ 22.7 µg/mL) | 16 (≈ 5.8 µg/mL) | 32 (≈ 11.6 µg/mL) | 62.5 (≈ 22.7 µg/mL) | 62.5 (≈ 22.7 µg/mL) | 32 (≈ 11.6 µg/mL) | 62.5 (≈ 22.7 µg/mL) | 9 | 3.72 | 0.23
COc1cc(Cl)ccc1C(=O)Nc1ccc(Br)cc1O | 125 (≈ 44.6 µg/mL) | 125 (≈ 44.6 µg/mL) | 125 (≈ 44.6 µg/mL) | 125 (≈ 44.6 µg/mL) | 125 (≈ 44.6 µg/mL) | 125 (≈ 44.6 µg/mL) | 125 (≈ 44.6 µg/mL) | 125 (≈ 44.6 µg/mL) | 125 (≈ 44.6 µg/mL) | 125 (≈ 44.6 µg/mL) | 0 | 46.6 | 0.37
COc1cc(Cl)ccc1C(=S)Nc1ccc(Br)cc1O | 16 (≈ 5.96 µg/mL) | 32 (≈ 11.9 µg/mL) | 32 (≈ 11.9 µg/mL) | 32 (≈ 11.9 µg/mL) | 16 (≈ 5.96 µg/mL) | 16 (≈ 5.96 µg/mL) | 32 (≈ 11.9 µg/mL) | 62.5 (≈ 23.3 µg/mL) | 32 (≈ 11.9 µg/mL) | 32 (≈ 11.9 µg/mL) | 10 | 3.88 | 0.24
COc1ccc(Cl)cc1C(=O)Nc1cc(C(F)(F)F)ccc1O | 250 (≈ 86.4 µg/mL) | 250 (≈ 86.4 µg/mL) | 62.5 (≈ 21.6 µg/mL) | 125 (≈ 43.2 µg/mL) | 62.5 (≈ 21.6 µg/mL) | 32 (≈ 11.1 µg/mL) | 62.5 (≈ 21.6 µg/mL) | 62.5 (≈ 21.6 µg/mL) | 125 (≈ 43.2 µg/mL) | 125 (≈ 43.2 µg/mL) | 0 | 15.4 | 0.06
COc1cc(Cl)ccc1C(=O)Nc1cc(Cl)ccc1O | 125 (≈ 39 µg/mL) | 125 (≈ 39 µg/mL) | 125 (≈ 39 µg/mL) | 125 (≈ 39 µg/mL) | 16 (≈ 4.99 µg/mL) | 125 (≈ 39 µg/mL) | 125 (≈ 39 µg/mL) | 125 (≈ 39 µg/mL) | 62.5 (≈ 19.5 µg/mL) | 62.5 (≈ 19.5 µg/mL) | 0 | 87 | 0.7
